Among the data in ChEMBL document CHEMBL1124979, “4-Heterocyclyloxy-2H-1-benzopyran potassium channel activators” (1990) are BP and ED30 values, retold here.

The subject of test [1] is Rattus norvegicus. In words: Antihypertensive activity measured by maximum fall in the mean blood pressure after an oral administration of 1 mg/kg in spontaneously hypertensive rats. The format is functional. The gist of the method: (§1)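 Conscious, unrestrained male spontaneously hypertensive rats (Okamoto strain, 280-330 g, blood pressure >180 mmHg), N ≥ 3, given a single 1 mg/kg oral screening dose. Mean arterial pressure was recorded directly via an aortic catheter from 1 h before to 3.5 h after dosing. The value is the mean of the maximum individual falls over 3.5 h; a fall under 18 mmHg counted as not significant.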

The test system of test [2] is Rattus norvegicus. As to the kind of experiment: Antihypertensive activity measured by maximum fall in the mean blood pressure after an oral administration of 1 mg/kg in spontaneously hypertensive rats; NS= Did not lower the blood pressure significantly. The format is functional, organism-based. Further details: dose 1 mg/kg. The gist of the method: as §1
For test [3], the species on record is Rattus norvegicus. In words: Dose required to reduce mean blood pressure by 30 mmHg in spontaneously hypertensive rats. The test is classed as functional. The gist of the method:
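Conscious male Okamoto SHR (280-330 g, baseline pressure >180 mmHg) fitted with an aortic catheter for continuous direct recording of mean arterial pressure over 3.5 h. Compounds active at the 1 mg/kg oral screen were given orally at 2-4 additional doses. Mean maximal falls were regressed linearly against log dose to derive ED30, the dose in […] lowering pressure by 30 mmHg.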

[4] abbreviates: Rattus norvegicus, Blood, read-out: ED30.

In the case of `CC1(C)Oc2ccc(C#N)cc2C(n2nc(N)ccc2=O)[C@@H]1O` (stereo partly specified), the BP in the test with Rattus norvegicus [1] is reported as 39 mmHg.
The same measure, in the same setting: to `CC1(C)Oc2ccc(C#N)cc2[C@@H](n2ccc(O)cc2=O)[C@@H]1O` belongs 28 mmHg.
As to `CC1(C)Oc2ccc(Br)cc2C(Oc2ccc(=O)[nH]n2)C1O` (stereo unspecified), in the test with Rattus norvegicus [2], the BP result is “Not significant”.
As to `CC1(C)Oc2ccc(C#N)cc2[C@@H](Oc2ccnc(O)c2)[C@@H]1O`, the BP with Rattus norvegicus [1] is on record as 104 mmHg. Besides, the ED30 in the test listed under Rattus norvegicus [3] (setting [4]) came out at 0.006 mg/kg.
Consider `Cn1nc(O[C@H]2c3cc(C#N)ccc3OC(C)(C)[C@@H]2O)ccc1=O`, for which the BP in the test on Rattus norvegicus [1] is 19 mmHg.
`CC1(C)C=C(n2ccc(O)cc2=O)c2cc(C#N)ccc2O1` yielded a BP with Rattus norvegicus [1] of 19 mmHg.
With `CC1(C)Oc2ccc(C#N)cc2C(Oc2ccc(=O)[nH]n2)C1O` (stereo unspecified), the BP in the test with Rattus norvegicus [1] is on record as 129 mmHg. Further, the ED30 in the test listed under Rattus norvegicus [3] (setting [4]) worked out at 0.014 mg/kg.
For `CC1(C)C=C(Oc2ccc(=O)[nH]n2)c2cc(C#N)ccc2O1`, the BP result in the test on Rattus norvegicus [2] was “Not significant”.
The molecule `CC1(C)Oc2ccc(C#N)cc2[C@@H](Oc2ccc(O)nc2)[C@@H]1O` returned a BP in the test with Rattus norvegicus [1] of 23 mmHg.
The molecule `Cn1ccc(O[C@@H]2c3cc(C#N)ccc3OC(C)(C)[C@H]2O)cc1=O` gave a BP in the test with Rattus norvegicus [1] of 83 mmHg.
On to `CC1(C)C=C(Oc2ccc(S)nn2)c2cc(C#N)ccc2O1`, for which the BP result in the test with Rattus norvegicus [2] was “Not significant”.
For the molecule `CCn1nc(O[C@@H]2c3cc(C#N)ccc3OC(C)(C)[C@H]2O)ccc1=O`, the BP in the test with Rattus norvegicus [1] was found to be 127 mmHg. Besides, in the test filed under Rattus norvegicus [3] (setting [4]), the ED30 is 0.02 mg/kg.
Molecule `Cn1nc(O[C@@H]2c3cc(C#N)ccc3OC(C)(C)[C@H]2O)ccc1=O` (stereo in doubt; 22a) registered a BP with Rattus norvegicus [1] (1 mg/kg) of 151 mmHg. This molecule had an ED30 in the test listed under Rattus norvegicus [3] of 0.013 mg/kg.
In the case of `CC1(C)Oc2ccc(C#N)cc2[C@@H](Oc2cc(O)ncn2)[C@@H]1O`, in the test with Rattus norvegicus [2], the BP entry was “Not significant”.
For `Cn1nc(OC2=CC(C)(C)Oc3ccc(C#N)cc32)ccc1=O`, in the test on Rattus norvegicus [2], the BP entry was “Not significant”.
For `CC1(C)Oc2ccc(C#N)cc2[C@@H](Oc2ccc(S)nn2)[C@@H]1O`, the BP entry with Rattus norvegicus [2] is “Not significant”.
Still for that read-out and setting: for `CC1(C)Oc2ccc(C#N)cc2[C@@H](Oc2cccnc2O)[C@@H]1O` the value was “Not significant”.
Molecule `CC(C)n1nc(O[C@@H]2c3cc(C#N)ccc3OC(C)(C)[C@H]2O)ccc1=O` showed a BP with Rattus norvegicus [1] of 32 mmHg.
In the case of `CC1(C)Oc2ccc(C#N)cc2C(n2ccc(N)cc2=O)[C@@H]1O` (stereo partly specified), the BP entry in the test on Rattus norvegicus [2] was “Not significant”.
The same measure, in the same setting: to `COC(=O)c1ccc2c(c1)[C@@H](Oc1ccnc(O)c1)[C@H](O)C(C)(C)O2` belongs “Not significant”.
`COC(=O)c1ccc2c(c1)C(Oc1ccc(=O)[nH]n1)C(O)C(C)(C)O2` (stereo unspecified) gave a BP with Rattus norvegicus [1] of 18 mmHg.
Turning to `CC1(C)Oc2ccc(C#N)cc2[C@@H](Oc2cccnc2N)[C@@H]1O`, the BP entry in the test with Rattus norvegicus [2] is “Not significant”.
The same measure, in the same setting: for `CC1(C)Oc2ccc(C(N)=S)cc2C(Oc2ccc(=O)[nH]n2)C1O` (stereo unspecified) the value was “Not significant”.
Turning to `CC1(C)C=C(Oc2ccnc(O)c2)c2cc(C#N)ccc2O1`, in the test with Rattus norvegicus [2], the BP result is “Not significant”.
The molecule `CC1(C)Oc2ccc([N+](=O)[O-])cc2[C@@H](Oc2ccnc(O)c2)[C@@H]1O` had a BP in the test on Rattus norvegicus [1] of 117 mmHg. Moreover, the ED30 in the test filed under Rattus norvegicus [3] (setting [4]) is 0.013 mg/kg.
In turn, `CC1(C)Oc2ccc([N+](=O)[O-])cc2C(Oc2ccc(=O)[nH]n2)C1O` (stereo unspecified) yielded a BP in the test on Rattus norvegicus [1] of 78 mmHg.
`CC(=O)Oc1ccn(C2=CC(C)(C)Oc3ccc(C#N)cc32)c(=O)c1` returned a BP in the test with Rattus norvegicus [1] of 28 mmHg.
For the molecule `CC1(C)Oc2ccc(C#N)cc2C(n2ccc(N)nc2=O)[C@@H]1O` (stereo partly specified), the BP result in the test on Rattus norvegicus [2] was “Not significant”.
Take `Cn1nc(O[C@@H]2c3cc(C#N)ccc3OC(C)(C)[C@H]2O)ccc1=O` (stereo in doubt; 14a): the BP in the test on Rattus norvegicus [1] (1 mg/kg) turned out to be 124 mmHg. In the test filed under Rattus norvegicus [3] (setting [4]), the ED30 came out at 0.018 mg/kg.
Molecule `CC(=O)OC1C(Oc2ccc(=O)[nH]n2)c2cc(C#N)ccc2OC1(C)C` (stereo unspecified) gave a BP in the test on Rattus norvegicus [1] of 97 mmHg.
Molecule `CC1(C)Oc2ccc(C#N)cc2C(N2CCCC2=O)C1O` (stereo unspecified) [CROMAKALIM] returned a BP in the test on Rattus norvegicus [1] of 78 mmHg. Also, the ED30 in the test listed under Rattus norvegicus [3] (setting [4]) was found to be 0.11 mg/kg.
As to `CC1(C)Oc2ccc(C(=N)S)cc2[C@@H](Oc2ccnc(O)c2)[C@@H]1O`, the BP entry with Rattus norvegicus [2] is “Not significant”.
Still for that read-out and setting: to `CC1(C)Oc2ccc(C#N)cc2[C@@H](n2[nH]c(=O)ccc2=O)[C@@H]1O` belongs “Not significant”; to `CC1(C)Oc2ccc(C#N)cc2[C@H](Oc2ccc(=O)[nH]n2)[C@H]1O`, “Not significant”.
